Test results: ChEMBL document CHEMBL1759933, “Synthesis, human monoamine oxidase inhibitory activity and molecular docking studies of 3-heteroarylcoumarin derivatives” (Eur J Med Chem, 2011); call rule not given here
pIC50: −log10 of the molar value.

Assays:
[1] = molecular target: T1, Amine oxidase [flavin-containing] A (Homo sapiens, UniProt P21397); test: Inhibition of human recombinant MAO-A expressed in BTI-TN-5B1-4 cells assessed as H2O2 production using para-tyramine substrate at 100 uM by fluorimetric method; type: cell-based; settings: bti-tn-5b1-4, 100 µM
T1 sequence (P21397 whole entry): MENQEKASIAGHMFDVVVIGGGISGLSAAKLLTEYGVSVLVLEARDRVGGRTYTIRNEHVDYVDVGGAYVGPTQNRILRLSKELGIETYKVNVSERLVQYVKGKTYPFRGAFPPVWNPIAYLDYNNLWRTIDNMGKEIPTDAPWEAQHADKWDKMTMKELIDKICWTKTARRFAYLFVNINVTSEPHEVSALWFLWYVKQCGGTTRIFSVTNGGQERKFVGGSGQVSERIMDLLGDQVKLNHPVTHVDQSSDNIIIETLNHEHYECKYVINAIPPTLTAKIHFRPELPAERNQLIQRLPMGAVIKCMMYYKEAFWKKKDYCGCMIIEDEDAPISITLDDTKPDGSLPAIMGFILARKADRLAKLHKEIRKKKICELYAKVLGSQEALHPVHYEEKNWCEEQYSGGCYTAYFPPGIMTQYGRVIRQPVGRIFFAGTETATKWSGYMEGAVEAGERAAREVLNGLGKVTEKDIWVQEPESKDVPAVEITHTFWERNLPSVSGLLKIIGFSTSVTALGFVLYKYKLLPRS

[2] = molecular target: T2, Amine oxidase [flavin-containing] B (Homo sapiens, UniProt P27338); test: Inhibition of human recombinant MAO-B expressed in BTI-TN-5B1-4 cells assessed as H2O2 production using para-tyramine substrate at 100 uM by fluorimetric method; type: cell-based; settings: bti-tn-5b1-4, 100 µM
T2 sequence (P27338 whole entry): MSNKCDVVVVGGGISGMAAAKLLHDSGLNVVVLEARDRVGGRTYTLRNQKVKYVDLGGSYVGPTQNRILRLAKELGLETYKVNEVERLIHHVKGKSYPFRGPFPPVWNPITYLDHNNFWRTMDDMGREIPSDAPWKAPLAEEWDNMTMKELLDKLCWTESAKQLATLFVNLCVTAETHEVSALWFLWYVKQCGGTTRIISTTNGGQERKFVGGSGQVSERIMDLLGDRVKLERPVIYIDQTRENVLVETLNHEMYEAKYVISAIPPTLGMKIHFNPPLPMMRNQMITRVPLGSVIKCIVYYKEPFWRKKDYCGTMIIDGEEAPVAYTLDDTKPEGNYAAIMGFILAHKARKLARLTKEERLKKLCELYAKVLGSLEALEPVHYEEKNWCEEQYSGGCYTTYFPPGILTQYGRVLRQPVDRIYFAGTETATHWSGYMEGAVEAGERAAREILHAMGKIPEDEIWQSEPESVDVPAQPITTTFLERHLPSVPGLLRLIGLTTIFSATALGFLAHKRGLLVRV

[3] = organism: Homo sapiens; test: Selectivity index, ratio of IC50 for human recombinant MAO-A to IC50 for human recombinant MAO-B
Method in brief: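 SI is IC50(hMAO-A)/IC50(hMAO-B), from IC50s measured by Amplex Red/HRP fluorimetry of p-tyramine-driven H2O2 with baculovirus-expressed human isoforms (mean of five experiments each). Where no MAO-A IC50 was reached, the highest concentration tested was taken as that IC50.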

[4] = molecular target: T1, Amine oxidase [flavin-containing] A; test: Inhibition of human recombinant MAO-A expressed in BTI-TN-5B1-4 cells assessed as H2O2 production using para-tyramine substrate by fluorimetric method; type: cell-based
[5] = molecular target: T2, Amine oxidase [flavin-containing] B; test: Inhibition of human recombinant MAO-B expressed in BTI-TN-5B1-4 cells assessed as H2O2 production using para-tyramine substrate by fluorimetric method; type: cell-based

SMILES	inhibition (INH) [1]	inhibition (INH) [2]	Ratio IC50 [3]	pIC50 [4]	pIC50 [5]
COc1cc(OC)c2cc(-c3cccs3)c(=O)oc2c1	Not Active	Not Active			
COc1ccc2cc(-c3c[nH]c4ccccc34)c(=O)oc2c1			> 210	5.01	7.34
COc1cc(OC)c2cc(-c3c[nH]c4ccccc34)c(=O)oc2c1	Not Active	Not Active			
COc1ccc2cc(-c3ccsc3)c(=O)oc2c1			> 75	5.38	7.25
COc1ccc2oc(=O)c(-c3cccs3)cc2c1	Not Active		> 158		6.20
O=c1oc2ccccc2cc1-c1ccsc1	Not Active		> 7.5		4.88
COc1cc(OC)c2cc(-c3ccsc3)c(=O)oc2c1	Not Active	Not Active			
COc1ccc2cc(-c3cccs3)c(=O)oc2c1	Not Active		> 380		6.58
COc1ccc2oc(=O)c(-c3ccsc3)cc2c1	Not Active		> 428		6.63
O=c1oc2ccccc2cc1-c1c[nH]c2ccccc12	Not Active		> 52		5.72
COc1ccc2oc(=O)c(-c3c[nH]c4ccccc34)cc2c1	Not Active	Not Active			
O=c1oc2ccccc2cc1-c1cccs1	Not Active		> 15		5.20
